# According to publication PMC3220529 (The Journal of Biological Chemistry, 2011):
# “Also recorded” adds a separate entry of the source.
# Columns and labels:
# S100A10 [1] = format: binding, rabbit; settings: absence of annexin A2 peptide; data not shown
# S100A10-annexin A2 = S100A10-annexin A2 (Oryctolagus cuniculus, UniProt Q6SQH4, C83S); experiment: Overall binding of AHNAK5 to S100A10-annexin A2; parameters: species or system rabbit; settings: S100A10 without annexin A2 peptide; discussion statement
# [2] = molecular target: S100A10-annexin A2 hybrid protein (A10A2) dimer (Oryctolagus cuniculus, UniProt Q6SQH4, C83S); experiment: NMR titration; format: binding, rabbit; settings: pH 7.0
# [3] = molecular target: T1, A10A2 hybrid protein (dimer) (Oryctolagus cuniculus, UniProt Q6SQH4, C83S); experiment: Fluorescence titration of acrylodan-labeled A10A2 with AHNAK5; format: binding, rabbit; settings: shifted from near 495 nm; intensity decreased; pH 7.4
# Outline: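 Rabbit S100A10(C82S)–annexin A2 hybrid was made as a GST fusion in E. coli, cleaved with PreScission, and labelled with acrylodan. 167 nM labelled protein in 20 mM Tris-HCl, 120 mM NaCl, 1 mM DTT, pH 7.4, was stirred at room temperature. Peptide was added stepwise with 2 min stirring each. Excitation 375 nm, emission 400–600 nm, ΔF at 500 nm. Duplicate titrations were globally fit 1:1 for Kd.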
# S100A10 [4] = experiment: Fluorescence titration of acrylodan-labeled S100A10 with AHNAK5; format: binding, rabbit; settings: absence of annexin A2 peptide
# A10A2 = experiment: Peptide array of AHNAK C terminus probed with Alexa Fluor 680-A10A2; format: binding, rabbit; settings: 18-residue peptides shifted by 3 residues, Alexa-A10A2 0.2 μM, 2 h, 700 nm
# Outline: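 330 spots of 18-residue AHNAK peptides (residues 4884–5890, 3-residue offset) were Fmoc-synthesized on […]. Membranes were methanol-hydrated, washed in TBS + 0.05% Tween, and blocked 1 h with skim milk. A10A2 is a rabbit S100A10(C82S)–annexin A2 hybrid made in E. coli.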
# [5] = molecular target: T1, A10A2 hybrid protein (dimer); experiment: Isothermal titration calorimetry of AHNAK5 into A10A2; format: binding, rabbit
# [6] = molecular target: S100A10^C82S (rabbit S100A10 with Cys82 changed to Ser) (rabbit); experiment: native MS
# [7] = molecular target: S100A10^C82S-annexin A2 hybrid protein (A10A2) (rabbit | not stated); experiment: native MS
# [8] = molecular target: S100A10^C82S-annexin A2 hybrid protein (A10A2) (rabbit | not stated); experiment: NMR titration
# [9] = molecular target: non-covalent complex of S100A10 (C82S) dimer with two annexin A2 peptides (residues 1-15) (rabbit | not stated); experiment: native MS
# [10] = molecular target: acrylodan-labeled A10A2 hybrid protein (rabbit | not stated); experiment: other fluorescence titration
# [11] = molecular target: S100A10^C82S-annexin A2 hybrid protein (A10A2) (rabbit | not stated); experiment: ITC
molecule,measurement,setting,value
Ac-GKVTFPKMKIPKFTFSGREL-NH2 [AHNAK5],"interaction with S100A10 without annexin A2, NMR",S100A10 [1],did not show an interaction between S100A10 and AHNAK5; also recorded: no evidence for interaction of AHNAK5 with S100A10 in the absence of annexin A2
same,precipitation during titration of S100A10 with AHNAK5,S100A10 [1],prone to precipitation
same,interaction in experiments lacking annexin A2 peptide (summary),S100A10-annexin A2,little or no observable interaction
same,"exchange regime / peak doubling on AHNAK5 binding, A10A2","[2]; 1H-15N HSQC, 0.5 mM A10A2 (protomer), 0.25 mM AHNAK5, 35 °C",disappearance of peaks from S100A10 and the appearance of new resonances on the slow exchange time scale; also recorded: resonances from the annexin A2 portion of A10A2 also exhibited peak doubling
same,"stoichiometry AHNAK5 : A10A2 dimer, NMR","[2]; inflection point of peak intensity changes, 35 °C",one AHNAK5 peptide to one A10A2 dimer
same,acrylodan-A10A2 fluorescence maximum upon addition of AHNAK5,[3],500 nm
same,"interaction with S100A10, fluorescence",S100A10 [4],"little wavelength shift, suggestive of a poor interaction"
same,"A10A2 binding in peptide array (intensity, words)",A10A2,strong interaction with A10A2
same,entropy change,[5]; ITC,positive entropy change
same,ΔH (binding enthalpy),"[5]; ITC, 35 °C, pH 7.2",-10 ± 0.096 kcal/mol
same,ΔS (entropy change),"[5]; ITC, 35 °C, pH 7.2",0.00201 kcal/mol
same,"n (binding sites), ITC","[5]; single binding site fit, 35 °C, pH 7.2",1.02
S100A10^C82S (rabbit S100A10 with Cys82 changed to Ser) (natural protein),stoichiometry N,[6],2
S100A10^C82S-annexin A2 hybrid protein (A10A2),stoichiometry N,[7],2
sequence a: AHNAK array region Thr4917–Gly4940 (overlapping 18-residue peptides) (TAPDVDLHLKAPKIGFSGPKLEGG),"A10A2 binding in peptide array (intensity, words)",A10A2,best interaction with A10A2
sequence b: AHNAK array region Asp4959–Pro4994; most intense spot 4968–4985 (DSPDINIEGPDVKIPKFKKPKFGFGAKSPKADIKSP),"A10A2 binding in peptide array (intensity, words)",A10A2,best interaction with A10A2; also recorded: most intense binding at any one spot
sequence c: AHNAK array region Pro5220–Ile5243 (PDVDLQGPEAKIKFPKFSMPKIGI),"A10A2 binding in peptide array (intensity, words)",A10A2,best interaction with A10A2
sequence d: AHNAK array region Asn5607–Ile5633 (NLDTSKFAGGLHFSGPKVEGGVKGGQI),"A10A2 binding in peptide array (intensity, words)",A10A2,best interaction with A10A2
sequence e: AHNAK array region Gly5652–Gly5675; most intense spot 5652–5669 (GSGKVTFPKMKIPKFTFSGRELVG),"A10A2 binding in peptide array (intensity, words)",A10A2,best interaction with A10A2; also recorded: most intense binding at any one spot
sequence f: AHNAK array region Ser5703–Thr5729 (SEVKLKKSKIKMPKFNFSKPKGKGGVT),"A10A2 binding in peptide array (intensity, words)",A10A2,best interaction with A10A2
sequence g: AHNAK array region Ala5757–Ser5780 (AEAEASSPKGKFSLFKSKKPRHRS),"A10A2 binding in peptide array (intensity, words)",A10A2,best interaction with A10A2
sequence h: AHNAK array region Leu5808–Glu5837 (LEGGKVKGKHGKLKFGTFGGLGSKSKGHYE),"A10A2 binding in peptide array (intensity, words)",A10A2,best interaction with A10A2
Ac-GKVTFPKMKIPKFTFSGREL-NH2 [AHNAK5 peptide (AHNAK residues Gly5654-Leu5673)],Kd,[8],< 1000 nM
same,stoichiometry N (AHNAK5 per A10A2 dimer),[8],1
same,stoichiometry N,[9],1
same,stoichiometry N (AHNAK5 per A10A2 dimer),[7],1
same,Kd,[10],35 nM
same,Kd,[11],28 nM
same,dH,[11],-10 kcal/mol
same,stoichiometry N (AHNAK5 per A10A2 dimer),[11],1.02
Ac-STVHEILSKLSLEGD-NH2 [annexin A2 peptide (residues 1-15)],stoichiometry N (annexin A2 peptides per S100A10 dimer),[6],2
